In all, about 330,000 compounds went through this assay and about 2,400 (0.73%) were called active. The calls were made as follows: active = inhibition of at least 40% at 20 µM; inactive = the rest. The list comes from a sample in which actives are over-represented; it also holds similar structures and randomly drawn compounds.

The term inhibition denotes the relative decrease from the control value, in per cent.

Chain of Apoptotic protease-activating factor 1 (Homo sapiens) (O14727 whole entry, looked up): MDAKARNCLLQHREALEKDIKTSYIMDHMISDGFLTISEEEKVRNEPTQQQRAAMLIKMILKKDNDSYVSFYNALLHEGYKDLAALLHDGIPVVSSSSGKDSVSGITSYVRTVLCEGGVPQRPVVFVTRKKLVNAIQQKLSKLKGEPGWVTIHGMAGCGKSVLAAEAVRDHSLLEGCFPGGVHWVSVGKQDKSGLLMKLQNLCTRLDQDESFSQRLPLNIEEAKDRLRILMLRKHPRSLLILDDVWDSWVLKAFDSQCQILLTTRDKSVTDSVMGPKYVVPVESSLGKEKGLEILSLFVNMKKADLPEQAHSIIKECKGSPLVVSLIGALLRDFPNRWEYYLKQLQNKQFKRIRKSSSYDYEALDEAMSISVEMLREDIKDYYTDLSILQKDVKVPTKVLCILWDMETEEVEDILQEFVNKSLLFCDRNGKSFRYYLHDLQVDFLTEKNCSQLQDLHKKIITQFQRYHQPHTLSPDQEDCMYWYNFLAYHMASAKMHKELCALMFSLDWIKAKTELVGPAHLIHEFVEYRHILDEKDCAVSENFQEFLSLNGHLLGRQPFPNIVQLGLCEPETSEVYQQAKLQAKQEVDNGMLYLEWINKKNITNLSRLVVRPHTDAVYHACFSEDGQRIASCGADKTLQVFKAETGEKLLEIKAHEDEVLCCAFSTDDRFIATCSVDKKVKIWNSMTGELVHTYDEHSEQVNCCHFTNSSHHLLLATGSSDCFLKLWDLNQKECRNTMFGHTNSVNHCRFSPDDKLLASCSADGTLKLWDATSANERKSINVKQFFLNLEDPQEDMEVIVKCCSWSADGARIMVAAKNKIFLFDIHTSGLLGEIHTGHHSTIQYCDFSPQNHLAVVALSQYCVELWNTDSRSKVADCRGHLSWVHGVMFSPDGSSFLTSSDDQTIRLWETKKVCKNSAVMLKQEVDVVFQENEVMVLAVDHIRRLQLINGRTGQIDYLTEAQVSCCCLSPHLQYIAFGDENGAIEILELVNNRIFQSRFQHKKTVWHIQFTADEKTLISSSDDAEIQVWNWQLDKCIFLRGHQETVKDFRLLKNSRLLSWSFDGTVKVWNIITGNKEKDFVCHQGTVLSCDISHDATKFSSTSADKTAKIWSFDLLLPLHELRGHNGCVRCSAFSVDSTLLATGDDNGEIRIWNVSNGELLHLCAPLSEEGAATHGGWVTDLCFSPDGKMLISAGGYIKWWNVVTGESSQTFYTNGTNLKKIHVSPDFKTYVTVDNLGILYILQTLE

The test addresses Apoptotic protease-activating factor 1 (Homo sapiens) (UniProt O14727). Nature of the test: blockers of Apaf-1-driven caspase-3 activation – biochemical, DEVD-Rh110 fluorescence, uHTS, primary screen (AID 489030).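 Also: plate controls were DMSO wells for no effect and DEVD-CHO caspase inhibitor wells for full effect.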 Conditions: reconstituted apoptosome caspase-3 activity, at 20 µM, hits give high values. In a few lines:
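Assay system – apoptosome proteins · Medium – Hepes buffer, pH 7.5 · Also added – cytochrome c with DEVD-Rh110 · Timing – 30 min compound preincubation, 50 min activation, room temperature · Detection – Rh110 fluorescence, excitation 480 nm, emission 540 nm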
Regarding `C=CC(=O)OCCOCCOCCOCCOC(=O)C=C`, the inhibition was -5.63% (inactive).
Consider `c1ccc(C2CNCc3c2ccc2ccccc32)cc1` (centres undefined), for which the inhibition is 13.6% (inactive).
As for `CC(C)CC(=O)N1CCN(Cc2ccccc2Br)CC1`, the inhibition was 8.5% (inactive).
Take `CCN(CC)CCOc1ccc2c(c1)C(=NNC(=O)c1ccccn1)c1cc(OCCN(CC)CC)ccc1-2`: the inhibition was 52.5% (active).
As for `CC[C@]1(C(=O)OC)[C@H]2C(=O)N(Cc3ccccc3)C(=O)[C@H]2[C@H]2CN=C(SCc3ccccc3)N21`, the figure is 25.2% (inactive); as for `Cc1ccc(OCCNC(=O)CCNS(=O)(=O)c2ccc(Br)cc2)cc1`, 11.6% (inactive); as for `O=c1ccc2cc(S(=O)(=O)NCCCc3ccccc3)ccc2[nH]1`, 0.38% (inactive).
In the case of `O=C(c1cnccn1)N1CCN(S(=O)(=O)c2cccc(Cl)c2)CC1` it was -4.31% (inactive); in that of `C#CCOCCOCCOCCNc1nc(N2CCN(C(=O)[C@H](CCCN=C(N)N)n3cc(C(N)[C@@H](C)CC)nn3)CC2)nc(N2CCN(C(=O)[C@H](CO)n3cc([C@@H](N)C(C)C)nn3)CC2)n1` (some centres undefined), 1.97% (inactive); in that of `CC(C)c1nc(SCC(=O)Nc2cccc(C(=O)O)c2)c2c3c(sc2n1)CCCC3`, 7.92% (inactive).
Take `CCOc1ccccc1NC(=O)Cn1nnc(C(=O)NCc2cccs2)c1N`: the inhibition was -4.26% (inactive).
With `Nc1ccc2nn(-c3ccc(Cl)cc3)nc2c1`, the inhibition is 83.8% (active).
As for `Cc1cccc(OCC(=O)NC2CC(C)(C)NC(C)(C)C2)c1`, the figure is 0.115% (inactive).
As for `Cc1c(CCC(=O)O)c(=O)oc2cc3occ(-c4ccccc4)c3cc12`, the figure is -15.7% (inactive); as for `CCC(CO)Oc1cc(NC(=O)c2ccc(Cl)cc2)c2ncn(C(C)C)c2c1` (centres undefined), 11.6% (inactive).
With `CN(C)S(=O)(=O)c1ccc2oc(SCC(=O)Nc3ccccc3F)nc2c1`, the inhibition is 61.1% (active).
In the case of `Nc1nnnn1/N=C/c1cccc(Br)c1` it was 8.14% (inactive); in that of `Cc1ccc(NC(=O)c2oc3ccccc3c2C)c([N+](=O)[O-])c1`, 4.97% (inactive).
In the case of `COc1ccc(/C=C2/C(=O)OCc3cc(OC)c(OC)cc32)c(OC)c1` it was 6.28% (inactive); in that of `Cc1ccc(-n2[nH]c(C)c(/C=N/NC(=O)c3cccc([N+](=O)[O-])c3)c2=O)cc1C`, 25.4% (inactive); in that of `CCOC(=O)N1CCC(c2cc(=O)n(-c3ccccc3)[nH]2)CC1`, 86.7% (active).
As for `C=CCC[C@H](Cc1ccc(F)cc1)C(=O)OC[C@@H](Cc1c[nH]c2ccccc12)NC(=O)[C@H](CC=C)CC(=O)N[C@H](CO)Cc1ccccc1`, the figure is 1.18% (inactive); as for `Cc1noc(C)c1S(=O)(=O)N(C)C[C@H]1Oc2ccc(NC(=O)C3CCCCC3)cc2C(=O)N([C@H](C)CO)C[C@@H]1C`, 1.34% (inactive).
Consider `CCCCNC(=O)C(C)N(CCN(C)C)C(=O)CCCN1C(=O)NC(c2ccc(Cl)cc2)C(C(=O)OCc2ccccc2)=C1C` (centres undefined), for which the inhibition was 57.1% (active).
As for `COCCNC(=O)c1snc2ccc(Cl)cc12`, the figure is -26% (inactive); as for `Cn1c(=O)c2c(nc(N3CCOCC3)n2CCNC2=NCCC2)n(C)c1=O`, 9.61% (inactive).
In the case of `ON=C1/C(=N\O)CC2(C/C1=N/O)OCCO2` it was -16% (inactive); in that of `COc1ccc(OC)c(NC(=S)N2CCc3ccccc3C2)c1`, -1.06% (inactive); in that of `Cc1ccc(-c2cccc([C@H]3[C@@H]4C=CC[C@@H](C)[C@@H]4C(=O)N3Cc3ccccc3)c2)cc1`, 19.9% (inactive).
For `CN(C)CCCN(Cc1cc2cc3c(cc2[nH]c1=O)OCCO3)C(=O)NC1CCCCC1`, the inhibition was 2.55% (inactive).
As for `CN(C)/C=C(\C#N)C(=O)c1cccnc1Oc1ccc(F)cc1F`, the figure is -17.9% (inactive); as for `CCOc1ccc(C(=O)CCN2CCOCC2)cc1`, 2.64% (inactive).
As for `C[C@@H](CN1CCC[C@H]1CN1C(N)=NC[C@@H]1Cc1ccccc1)N1C[C@@H](Cc2ccccc2)N(CCCC2CCCC2)C1=N`, the figure is 70.9% (active).
In the case of `CCOC(=O)CCC(=O)OCC(=O)NC(C)C1CC2CCC1C2` (centres undefined), the inhibition was 3.06% (inactive).
As for `C/C(=N\NC(=O)c1cc(-c2ccc(O)cc2)nc2ccccc12)c1cccnc1`, the figure is 7.65% (inactive); as for `CCCCN(C(=O)C1=NN(c2cc(C)ccc2C)C(=O)CC1)c1c(N)n(CCC)c(=O)[nH]c1=O`, -17% (inactive).
Regarding `N#CCc1c(C#N)c(N)nc(N2CCCC2)c1C#N`, the inhibition is -2.29% (inactive).
Consider `Cc1cc(N2CCCC2)ccc1NC(=O)COc1ccc(Cl)cc1`, for which the inhibition was 62.2% (active).
As for `COc1ccc(C2/C(=C(/O)c3ccccc3)C(=O)C(=O)N2C)c(OC)c1` (centres undefined), the figure is 2.34% (inactive); as for `COc1ccc(CCNC(=O)CN(c2ccccc2)S(C)(=O)=O)cc1`, 4.78% (inactive); as for `CC(C)CC[n+]1ccn(C2=C([O-])c3ccccc3C(=O)/C2=N\S(=O)(=O)c2ccccc2)c1`, 55.3% (active).
In the case of `CC(C)N(C(=O)[C@H]1C[C@H](CC(=O)NC(C)(C)C)C(=O)N2CCc3c([nH]c4ccc(Cl)cc34)[C@]12C)C(C)C` it was 29.3% (inactive).
Consider `Cc1ccc(F)cc1NC(=O)Cc1nn(C)c(=O)c2ccccc12`, for which the inhibition is -8.15% (inactive).
In the case of `COc1ccc(/C=C/c2c(-c3cccc(C)c3)oc3ccc(-c4ccc5c(c4)OCO5)cc23)cc1` it was -2.24% (inactive).
In the case of `COc1ccc(NC(=O)CN(Cc2ccccc2)S(C)(=O)=O)cc1OC` it was 40.8% (active); in that of `Cn1c(=O)n(C)c2cc(NS(=O)(=O)c3ccc(F)cc3)ccc21`, 1.91% (inactive).
In the case of `Cc1cccc(C)c1NC(=O)CNC(=O)Cc1ccc(Br)cc1` it was -1.64% (inactive).
On to `Cc1[nH]n(-c2ccccc2)c(=O)c1/C=N/NC(=O)c1ccoc1C`, for which the inhibition was 61.5% (active).
With `CC(=O)OCC(COC(C)=O)OC(C)=O`, the inhibition is 6.7% (inactive).
As for `Cc1ccc(C(C)C)c(OCc2nnc(SCC(=O)Nc3nccs3)n2C)c1`, the figure is 11.4% (inactive); as for `C#CCOCCOCCOCCNc1nc(N2CCN(C(=O)CCCCCCCCCCNC(=O)Cn3cc(CCCCCN)nn3)CC2)nc(N2CCN(C(=O)CCCCCCCCCCNC(=O)[C@H](CO)n3cc(CCCSC)nn3)CC2)n1`, 60.7% (active).
Regarding `O=C1CCCCC1C(=O)c1ccccc1` (centres undefined), the inhibition was -20% (inactive).
As for `O=C(NCC1CC1)c1onc(CSc2ccccc2)c1C(=O)NCC1CC1`, the figure is 14.7% (inactive).
For the molecule `COC(=O)c1noc(C)c1-c1ccnn1C(=O)c1ccc(Cl)cc1`, the inhibition was 10.5% (inactive).
As for `COCCNC(=O)Nc1ccc2nc(-c3ccco3)c(-c3ccco3)nc2c1`, the inhibition was 64.8% (active).
In the case of `CC(C)[C@@H](NC(=O)OC(C)(C)C)C(=O)NCC1CCC(C(=O)N[C@@H](Cc2ccccc2)C(=O)O)CC1` (some centres undefined) it was 2.34% (inactive); in that of `O=C1C(Cl)=C(N2CCOCC2)C(=O)N1c1ccccc1`, -17.1% (inactive); in that of `COc1ccc(C(CNC(=O)c2cc3c(s2)CCCC3)N2CCOCC2)cc1` (centres undefined), 33.5% (inactive).
Take `CCc1ccc(CNC(=O)C2CCN(c3nnc(C)c4c(C)n(-c5ccc(C)cc5)nc34)CC2)cc1`: the inhibition is 42.3% (active).
As for `COc1ccccc1-c1sc2ccccc2c1-c1ccc(Br)nc1`, the figure is 14.2% (inactive); as for `CC(=O)N1N=C(c2ccncc2)OC1(Cc1ccccc1)Cc1ccccc1`, 3.9% (inactive); as for `CCC(=O)NCc1cc(-c2nn(C)c(=O)c3ccccc23)ccc1OC`, -10.9% (inactive).
As for `Cc1ccc2nc(N3CCN(C(=O)c4ccco4)CC3)sc2c1`, the figure is 41.9% (active).
As for `O=C(O)COCC(=O)NCc1csc2ccc(Cl)cc12`, the figure is -14.6% (inactive).
Turning to `CCOc1[nH]n(-c2ccc(Cl)cc2)c(=O)c1C=Nc1ccc(O)cc1`, the inhibition is 66.9% (active).
On to `O=C(NCCCNCc1ccccc1)c1ccc(/C=N/O)nc1`, for which the inhibition is 6.05% (inactive).
As to `CCC(C)(C)c1ccc(OCC(=O)N(C)C)c(C(C)(C)CC)c1`, the inhibition is 56.5% (active).
As for `COc1ccc(S(=O)(=O)NCCCc2ccccc2)cc1`, the figure is -8.3% (inactive); as for `CN(C)CCOc1ccc(Cl)cc1C(C)(C)C`, 4.15% (inactive); as for `CCCC(NS(=O)(=O)c1ccc(OC)cc1)C(=O)O` (centres undefined), -6.54% (inactive).
In the case of `Cc1ccc(C(=O)N/N=C/c2cccc3ccccc23)cn1` it was -7.7% (inactive); in that of `CCC(CO)Oc1cc(NC(=O)c2cccc(F)c2)c2ncn(C(C)C)c2c1` (centres undefined), 17.6% (inactive); in that of `CN(C(=O)CN1C(=O)CCSc2ccc(S(=O)(=O)N3CCCC3)cc21)c1ccccc1`, -2.73% (inactive).
As for `NC(N)=NCCCc1cn(CC(=O)N2CCNCC2)nn1`, the figure is 40.2% (active); as for `O=C(c1snnc1-c1ccccc1)N1CCOCC1`, -11.7% (inactive); as for `CC(C)N(Cc1ccccc1)C(=O)COC(=O)c1ccccc1SCC(=O)N1CCCC1`, 1.56% (inactive).
For the molecule `Cc1ccc2c(Cl)c(C(=O)NCCCn3ccnc3)sc2c1`, the inhibition was 10.1% (inactive).
Turning to `O=C(CCC(=O)OCC(F)(F)C(F)F)NCc1ccccc1`, the inhibition was -13% (inactive).
In the case of `O=C(CN1CCOCC1)N/N=C/c1ccc(-c2ccc(Br)cc2)o1` it was -12% (inactive).
With `C#CCOCCOCCOCCNc1nc(N2CCN(C(=O)[C@H](CCCCN)n3cc(CCC(=O)O)nn3)CC2)nc(N2CCN(C(=O)[C@H](CCCCN)n3cc(CC(C)O)nn3)CC2)n1` (some centres undefined), the inhibition was -2.94% (inactive).
As for `CC(Oc1ccc(Cl)cc1)c1ccnn1S(C)(=O)=O` (centres undefined), the inhibition is 0.147% (inactive).
In the case of `CCC(C)[C@@H](C(=O)N1CCNCC1)n1cc(CCCCN)nn1` (some centres undefined) it was -4.43% (inactive); in that of `COC(=O)c1ccc(N2CCOCC2)c(NC(=O)c2ccc(Br)o2)c1`, -17.7% (inactive); in that of `CCCCC(=O)Nc1ccc(C(=O)Nc2cc(C(F)(F)F)ccc2Cl)cc1`, 37.6% (inactive).

These data come from PubChem BioAssay AID489030 (Sanford-Burnham Center for Chemical Genomics, 2010).
